Results taken from ChEMBL document CHEMBL1157584, “Discovery of 4-amino-1-(7H-pyrrolo[2,3-d]pyrimidin-4-yl)piperidine-4-carboxamides as selective, orally active inhibitors of protein kinase B (Akt)” (J Med Chem, 2010).
Values after ≈ are worked out from the molar mass of the structure shown.

Tests used:
[1] = test system: Mus musculus; experiment: Plasma clearance in mouse at 25 mg/kg, iv; type: ADME, organism-based; set-up: dose 25 mg/kg, route intravenous; details: in vivo
[2] = Solubility in aqueous buffer at pH 7.0; type: physicochemical
[3] = Solubility in aqueous buffer at pH 6.5; type: physicochemical
[4] = test system: Mus musculus; experiment: Plasma clearance in mouse at 10 mg/kg, iv; type: ADME, organism-based; set-up: dose 10 mg/kg, route intravenous; details: in vivo
[5] = test system: Mus musculus; experiment: Volume of distribution at steady state in mouse at 10 mg/kg, iv; type: ADME, organism-based; set-up: dose 10 mg/kg, route intravenous; details: in vivo
How it was run: (§1)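 Mice received a single iv dose, and plasma drug levels were followed over time. Pharmacokinetic parameters, including Vss in L, were fitted to model 201 with default settings.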

[6] = Oral bioavailability in mouse at 10 mg/kg; type: ADME, organism-based; details: in vivo
[7] = test system: Mus musculus; experiment: Half life in mouse at 10 mg/kg, iv; type: ADME, organism-based; set-up: dose 10 mg/kg, route intravenous; details: in vivo
[8] = Oral bioavailability in mouse at 5 mg/kg; type: ADME, organism-based; details: in vivo
[9] = Drug level in CrTac:Ncr-Fox1 (nu) athymic mouse tumor bearing human U87MG cells at 200 mg/kg, po single dose after 4 hrs; type: ADME, organism-based, Neoplasm, U-87MG ATCC; set-up: dose 200 mg/kg, route oral; details: read-out: Drug uptake
How it was run: (§2)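 U87MG xenograft-bearing athymic mice given a single oral dose of 200 mg/kg. Compound levels measured in plasma and tumor samples 4 h after dosing.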

[10] = test system: Mus musculus; experiment: Volume of distribution at steady state in mouse at 5 mg/kg, iv; type: ADME, organism-based; set-up: dose 5 mg/kg, route intravenous; details: in vivo; how it was run: as §1
[11] = Plasma concentration in CrTac:Ncr-Fox1 (nu) athymic mouse bearing human U87MG cells at 200 mg/kg, po single dose after 4 hrs; type: ADME, organism-based, U-87MG ATCC; set-up: dose 200 mg/kg, route oral; how it was run: as §2
[12] = test system: Mus musculus; experiment: Plasma clearance in mouse at 5 mg/kg, iv; type: ADME, organism-based; set-up: dose 5 mg/kg, route intravenous; details: in vivo
[13] = test system: Mus musculus; experiment: Half life in mouse at 5 mg/kg, iv; type: ADME, organism-based; set-up: dose 5 mg/kg, route intravenous; details: in vivo

## NC1(Cc2ccc(Cl)cc2)CCN(c2ncnc3[nH]ccc23)CC1
[1]
  CL: 0.33 L/h
[2]
  solubility: Insoluble
[3]
  solubility: 0.26 mg/mL (≈ 761 µM)

## CC(C)(C)c1ccc(CC2(N)CCN(c3ncnc4[nH]ccc34)CC2)cc1
[4]
  CL: 0.31 L/h
[5]
  Vdss: 0.27 L
[6]
  bioavailability: < 1%
[7]
  t1/2: 47.4 min

## NC1(C(=O)NCc2ccc(Cl)cc2)CCN(c2ncnc3[nH]ccc23)CC1
[8]
  bioavailability: 58%
[9]
  concentration at 4 h: 43 µM
[10]
  Vdss: 0.06 L
[11]
  concentration at 4 h: 20 µM
[12]
  CL: 0.08 L/h
[13]
  t1/2: 54 min
